Results: ChEMBL document CHEMBL4038314, “Synthetic Modification within the "RPRL" Region of Apelin Peptides: Impact on Cardiovascular Activity and Stability to Neprilysin and Plasma Degradation” (J Med Chem, 2017)
Blank lines part the entries; values can stand above or below the compound they belong to. Active and inactive are the calls of the source. No cut-off for these calls is given here. Starred links: 1 amine or outer side, 2 acyl side, 3 side chain; linkers in the order of their positions; H or OH if unused. Non-standard residues stand in square brackets, D forms with d. Residues, ends and D or L forms follow the SMILES beside them. Phe(4-Br) = N[C@@H](Cc1ccc(Br)cc1)C(=O)O; X1 = N=C(N)NCCCN(N[*:1])C(=O)[*:2]; pGlu = O=C1CC[C@@H](C(=O)O)N1; Nle = CCCC[C@H](N)C(=O)O; Aib = CC(C)(N)C(=O)O

How the values were obtained:
[1] = system: Mus musculus; assay: Cardiovascular activity in anesthetized mouse assessed as decrease in blood pressure at 1.4 uM/kg, iv relative to control; format: functional, organism-based
Summary of the method: (§1)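 Mice under 1.5% isoflurane, body temperature held at 36 °C on a heating pad. Aorta cannulated via the right carotid artery with a 1.2F PV loop catheter to record arterial pressure and heart rate continuously. Peptide given systemically through the right internal jugular vein.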

[2] = target: T1, Neprilysin (Homo sapiens, UniProt P08473); assay: Inhibition of recombinant human NEP using pyr-1-apelin-13 as substrate assessed as peptide degradation at 1 mM preincubated for 10 mins followed by substrate addition measured after 72 hrs by LC-MS analysis; conditions: 1000 µM
T1 sequence (P08473 whole entry): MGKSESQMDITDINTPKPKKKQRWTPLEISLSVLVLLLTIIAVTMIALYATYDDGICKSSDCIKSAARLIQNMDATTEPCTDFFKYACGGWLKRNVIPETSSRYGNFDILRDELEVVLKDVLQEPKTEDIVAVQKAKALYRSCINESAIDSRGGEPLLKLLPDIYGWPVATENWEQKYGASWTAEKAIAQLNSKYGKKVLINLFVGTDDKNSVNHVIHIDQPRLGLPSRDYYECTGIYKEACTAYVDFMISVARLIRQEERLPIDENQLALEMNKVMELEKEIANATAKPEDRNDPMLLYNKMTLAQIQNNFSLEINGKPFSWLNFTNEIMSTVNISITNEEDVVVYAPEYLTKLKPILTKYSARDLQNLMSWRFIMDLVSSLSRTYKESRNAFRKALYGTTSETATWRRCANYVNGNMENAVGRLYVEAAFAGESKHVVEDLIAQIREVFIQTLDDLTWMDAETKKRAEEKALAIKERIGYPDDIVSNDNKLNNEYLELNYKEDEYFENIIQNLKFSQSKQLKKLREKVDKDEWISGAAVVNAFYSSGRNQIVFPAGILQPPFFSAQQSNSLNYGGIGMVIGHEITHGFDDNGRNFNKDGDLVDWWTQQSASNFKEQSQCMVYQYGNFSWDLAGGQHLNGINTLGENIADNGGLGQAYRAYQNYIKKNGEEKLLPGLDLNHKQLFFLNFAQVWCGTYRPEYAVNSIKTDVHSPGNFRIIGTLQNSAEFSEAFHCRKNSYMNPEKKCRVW
Summary of the method: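 Recombinant human NEP, 3.1 nM in Tris/NaCl/10 μM ZnCl2 buffer, pH 7.5, preincubated 10 min at 37 °C with 5 μL of 1 mM analogue stock (equimolar to substrate) plus dansyl-YVG standard. Then 5 μL of 1 mM pyr-1-apelin-13 added. Aliquots taken at 0, 1, 4, 24 and 72 h and analysed by LC−MS; duplicate per time point.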

[3] = target: T1, Neprilysin; assay: Drug metabolism assessed as recombinant human NEP-medited peptide proteolysis at 1 mM up to 72 hrs by LC-MS analysis; format: ADME; conditions: 1000 µM
Summary of the method: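 Recombinant human NEP, 3.1 nM final in 100 mM Tris, 100 mM NaCl, 10 μM ZnCl2, pH 7.5, preincubated 10 min at 37 °C. Then 5 μL of 1 mM peptide stock and dansyl-YVG internal standard added; incubated at 37 °C for up to 72 h. Extracted-ion LC−MS ratio of parent to standard compared with 0 h and converted to percent cleaved.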

[4] = system: Mus musculus; assay: Cardiovascular activity in anesthetized mouse assessed as increase in heart rate at 1.4 uM/kg, iv relative to control; format: functional, organism-based; summary of the method: as §1
[5] = target: T1, Neprilysin; assay: Drug degradation in human plasma assessed as NEP-mediated degradation by measuring amount of apelin remaining after 60 mins by RP-HPLC analysis; format: ADME; conditions: 1 h
Summary of the method: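 Human plasma (20 μL) prewarmed to 37 °C, then 5 μL of 400 μM peptide added and incubated for set times; done in triplicate. Quenched with 10% aqueous TFA, dansyl-YVG internal standard added, and peptides recovered on a C18 spin column with 40% acetonitrile/0.1% TFA. Analysed by C18 RP-HPLC; peptide/standard peak-area ratio compared with the 0 min ratio.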

[6] = system: Heart; assay: Cardioprotective activity against Langendorff isolated mouse heart ischemia-reperfusion model assessed as improvement in LVDP at 1 uM administered for 10 mins during start of 40 mins reperfusion period post 30 mins ischemic induction; format: functional, tissue-based
Summary of the method: (§2)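 Mouse hearts (heparinized, isoflurane 1.5−2%) excised and Langendorff-perfused at constant 80 mmHg with modified Krebs−Henseleit buffer, 37 °C, 95% O2/5% CO2, pH 7.4. After 10 min baseline, 30 min global ischemia, then 40 min reperfusion. Peptide at 1 μM given for the first 10 min of reperfusion, with saline sham and native apelin-17 as controls. Left ventricular function recorded continuously.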

[7] = system: Heart; assay: Cardioprotective activity against Langendorff isolated mouse heart ischemia-reperfusion model assessed as improvement in RPP at 1 uM administered for 10 mins during start of 40 mins reperfusion period post 30 mins ischemic induction; format: functional, tissue-based; summary of the method: as §2
[8] = system: Heart; assay: Cardioprotective activity against Langendorff isolated mouse heart ischemia-reperfusion model assessed as maximum derivative change in systolic pressure over time at 1 uM administered for 10 mins during start of 40 mins reperfusion period post 30 mins ischemic induction; format: functional, tissue-based; summary of the method: as §2
[9] = system: Heart; assay: Cardioprotective activity against Langendorff isolated mouse heart ischemia-reperfusion model assessed as minimum derivative change in diastolic pressure over time at 1 uM administered for 10 mins during start of 40 mins reperfusion period post 30 mins ischemic induction; format: functional, tissue-based; summary of the method: as §2
[10] = system: Mus musculus; assay: Cardiotoxicity in anesthetized mouse assessed as induction of tachycardia at 1.4 uM/kg, iv relative to control; format: toxicity, organism-based; conditions: in vivo, 1.4 µmol/kg; summary of the method: as §1

Structure (SMILES): CCCC[C@H](NC(=O)[C@@H]1CCCN1C(=O)CNC(=O)[C@H](CCCCN)NC(=O)[C@H](Cc1c[nH]cn1)NC(=O)[C@H](CO)NC(=O)[C@](C)(CC(C)C)NC(=O)[C@H](CCCNC(=N)N)NC(=O)[C@@H]1CCCN1C(=O)[C@H](CCCNC(=N)N)NC(=O)[C@@H]1CCC(=O)N1)C(=O)NC(C)(C)C(=O)N[C@@H](Cc1ccc(Br)cc1)C(=O)O
inhibition (INH) [2]: Not Active
Drug metabolism [3]: Metabolite_Notdetected
Activity [4]: Active
Drug degradation [5]: 38%

Structure (SMILES): CCCC[C@H](NC(=O)[C@@H]1CCCN1C(=O)CNC(=O)[C@H](CCCCN)NC(=O)[C@H](Cc1c[nH]cn1)NC(=O)[C@H](CO)NC(=O)[C@H](CC(C)C)NC(=O)N(CCCNC(=N)N)NC(=O)[C@@H]1CCCN1C(=O)[C@H](CCCNC(=N)N)NC(=O)[C@H](CCC(N)=O)NC(=O)[C@H](CCCNC(=N)N)NC(=O)[C@H](CCCNC(=N)N)NC(=O)[C@H](Cc1ccccc1)NC(=O)[C@@H](N)CCCCN)C(=O)NC(C)(C)C(=O)N[C@@H](Cc1ccc(Br)cc1)C(=O)O (H-KFRRQRP[X1]LSHKGP[Nle][Aib][Phe(4-Br)]-OH)
Activity [6]: Active
Activity [7]: Active
Activity [1]: Active
Activity [8]: Active
Activity [9]: Active
inhibition (INH) [2]: Not Active
Drug metabolism [3]: Metabolite_Notdetected
Activity [10]: Toxic
Drug degradation [5]: 94%

Structure (SMILES): CCCC[C@H](NC(=O)[C@@H]1CCCN1C(=O)CNC(=O)[C@H](CCCCN)NC(=O)[C@H](Cc1c[nH]cn1)NC(=O)[C@H](CO)NC(=O)[C@H](CC(C)C)NC(=O)N(CCCNC(=N)N)NC(=O)[C@@H]1CCCN1C(=O)[C@H](CCCNC(=N)N)NC(=O)[C@@H]1CCC(=O)N1)C(=O)NC(C)(C)C(=O)N[C@@H](Cc1ccc(Br)cc1)C(=O)O ([pGlu]RP[X1]LSHKGP[Nle][Aib][Phe(4-Br)]-OH)
inhibition (INH) [2]: Not Active
Drug metabolism [3]: Metabolite_Notdetected
Activity [4]: Active
Drug degradation [5]: 57%

Continued, in another order:

inhibition (INH) [2]: Not Active
Drug metabolism [3]: Metabolite_Notdetected
Drug degradation [5]: 59%
Structure (SMILES): CCCC[C@H](NC(=O)[C@@H]1CCCN1C(=O)CNC(=O)[C@H](CCCCN)NC(=O)[C@H](Cc1c[nH]cn1)NC(=O)[C@H](CO)NC(=O)[C@H](CC(C)C)N(C)C(=O)[C@H](CCCNC(=N)N)NC(=O)[C@@H]1CCCN1C(=O)[C@H](CCCNC(=N)N)NC(=O)[C@@H]1CCC(=O)N1)C(=O)NC(C)(C)C(=O)N[C@@H](Cc1ccc(Br)cc1)C(=O)O
Activity [1]: inactive
Activity [4]: Active

Drug metabolism [3]: Metabolite_Detected
Drug degradation [5]: 65%
Structure (SMILES): CCCC[C@H](NC(=O)[C@@H]1CCCN1C(=O)CNC(=O)[C@H](CCCCN)NC(=O)[C@H](Cc1c[nH]cn1)NC(=O)[C@H](CO)NC(=O)[C@H](CC(C)C)NC(=O)[C@H](CCCNC(=N)N)NC(=O)[C@@H]1CCCN1C(=O)[C@H](CCCNC(=N)N)NC(=O)[C@@H]1CCC(=O)N1)C(=O)NC(C)(C)C(=O)N[C@@H](Cc1ccc(Br)cc1)C(=O)O
Activity [1]: inactive
Activity [4]: inactive
